Measurements taken from ChEMBL document CHEMBL2093137, “WHO-TDR NTD Screening”.
Values after ≈ are worked out from the molar mass of the structure shown.

Assays:
[1] = test system: Plasmodium falciparum K1; test: WHO-TDR: Malaria; type: functional, organism-based, Homo sapiens; conditions: Erythrocyte
In short: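 Following previously published standard procedures, with a reference drug serving as positive control, compounds were tested on the Plasmodium falciparum K1 strain inside human red blood cells. The 10,000-compound diverse set came from Life Chemicals after filtering for drug-likeness and reactive groups. Potency against the parasite appears as IC50.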

[2] = test system: Trypanosoma brucei brucei; test: WHO-TDR: Human African Trypanosomiasis (HAT); type: functional, organism-based; conditions: Squib-427
In short: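 Bloodstream forms of the Trypanosoma brucei Squib 427 strain were tested in a whole-organism screen with a diverse library from Life Chemicals of 10,000 compounds. Before screening, the library was filtered for drug-likeness and for reactive groups. The assay used previously published standard procedures and included reference drugs as positive controls. Potency against the parasite is expressed as IC50.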

[3] = test system: Schistosoma mansoni; test: WHO-TDR: Schistosomiasis; type: functional; design: concentration or dose not given beside the values
In short: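 In this whole-organism assay, larval and/or adult worms of Schistosoma mansoni (Puerto Rican strain) were exposed to compounds from a diverse Life Chemicals library of 10,000 members. A reference drug served as positive control. Activity is stated as percent inhibition and IC50.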

[4] = test system: Brugia malayi; test: WHO-TDR: Lymphatic Filariasis; type: functional; design: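 tested at 10 µM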
In short: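 In a whole-organism assay, Brugia malayi microfilariae were screened against a diverse Life Chemicals library that had been filtered for drug-likeness and reactive groups. That library comprised 10,000 compounds. Activity is expressed as percent inhibition and as IC50.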

[5] = WHO-TDR: Cytotoxicity; type: toxicity, cell-based; conditions: human, MRC5 cells
[6] = test system: Onchocerca ochengi; test: WHO-TDR: Onchocerciasis; type: functional; design: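 at 12.5 µM on microfilariae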
In short: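 Microfilariae of Onchocerca ochengi or Onchocerca lienalis, animal pathogens standing in for the human parasite, were exposed to compounds in a whole-organism screen. The compounds came from a 10,000-compound diverse Life Chemicals library filtered for drug-likeness and reactive groups. Results are expressed as percent inhibition and IC50.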

[7] = test system: Trypanosoma cruzi; test: WHO-TDR: Chagas disease; type: functional, organism-based, Homo sapiens; conditions: MRC5
In short: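 Each IC50 reflects antiparasitic potency against intracellular amastigotes of Trypanosoma cruzi Tulahuen CL2 beta-galactosidase strain. These were cultured in MRC-5SV2 human lung fibroblasts and exposed to a 10,000-compound diverse Life Chemicals library screened according to published standard procedures with a reference drug as positive control.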

[8] = test system: Leishmania infantum; test: WHO-TDR: Leishmaniasis; type: functional, organism-based, Mus musculus; conditions: Macrophage
In short: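 Following previously published standard procedures, a whole-organism screen was run on Leishmania infantum MHOM/MA(BE)/67 amastigotes within murine peritoneal macrophages, with a reference drug as positive control. The 10,000 compounds tested formed a diverse Life Chemicals library filtered for drug-likeness and reactive groups. Potency against the parasite is reported as IC50.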

Row | IC50 [1] [µg/mL] | IC50 [2] [µg/mL] | IC50 [8] [µg/mL] | Compound | % Inhibition [3] [%] | % Inhibition [4] [%] | IC50 [5] [µg/mL] | % Inhibition [6] [%] | IC50 [7] [µg/mL]
1 | 9.31 (≈ 30 µM) | > 9.31 | > 9.31 | OCc1cnc(SCc2ccccc2)n1Cc1ccccc1 | 0 | 25 | > 9.31 | 100 | > 9.31
2 | > 8.51 | > 8.51 | > 8.51 | CSc1ccccc1NC(=O)c1ccc(Cl)s1 | 0 | 25 | > 8.51 | 100 | > 8.51
3 | > 13.1 | 4.84 (≈ 11.1 µM) | > 13.1 | O=C(CSc1ncc(CO)n1Cc1ccc(Cl)cc1)NCc1ccccc1Cl | 0 | 25 | > 13.1 | 100 | 4.39 (≈ 10.1 µM)
4 | > 11.3 | > 11.3 | > 11.3 | O=C(Cc1csc(Nc2ccccc2)n1)NCCc1c[nH]c2ccccc12 | – | 20 | > 11.3 | 100 | > 11.3
5 | > 12 | > 12 | > 12 | O=C(Cc1csc(Nc2ccc(OC(F)(F)F)cc2)n1)NCC1CCCO1 (configuration not stated) | – | 20 | > 12 | 100 | 5.45 (≈ 13.6 µM)
6 | > 12 | > 12 | > 12 | O=C(Cc1csc(Nc2ccc(F)cc2)n1)N1CCN(c2ncccn2)CC1 | – | 20 | > 12 | 100 | 5.13 (≈ 12.9 µM)
7 | > 12.5 | > 12.5 | 8.54 (≈ 20.4 µM) | COc1ccc(OC)c(Nc2nc(CC(=O)NCc3ccccc3Cl)cs2)c1 | – | 20 | 2.13 (≈ 5.1 µM) | 100 | 3.77 (≈ 9.02 µM)
8 | > 12.9 | 4.46 (≈ 10.3 µM) | 6.7 (≈ 15.5 µM) | O=C(Cc1csc(Nc2cccc(Cl)c2)n1)N1CCN(C(=O)c2ccco2)CC1 | – | 20 | 3.98 (≈ 9.24 µM) | 100 | 4.55 (≈ 10.6 µM)
9 | > 10.8 | > 10.8 | 2.55 (≈ 7.11 µM) | O=C(Cc1csc(Nc2cccc(Cl)c2)n1)NCc1ccccn1 | – | 0 | 1.76 (≈ 4.91 µM) | 100 | 1.71 (≈ 4.75 µM)
10 | 4.83 (≈ 12.2 µM) | > 11.9 | > 11.9 | O=C(CSC1=Nc2cccnc2Nc2ccccc21)Nc1ccc(F)c(F)c1 | 0 | 0 | > 11.9 | 100 | > 11.9
11 | 13.3 (≈ 30 µM) | > 13.3 | > 13.3 | O=C(CSC1=Nc2cccnc2Nc2ccccc21)Nc1ccc(OC(F)(F)F)cc1 | 0 | 0 | > 13.3 | 100 | > 13.3
12 | > 11.6 | > 11.6 | > 11.6 | O=S(=O)(NCC(c1cccs1)N1CCOCC1)c1ccc(Cl)cc1 (configuration not stated) | 0 | 0 | > 11.6 | 100 | > 11.6
13 | > 11.8 | > 11.8 | > 11.8 | O=S(=O)(NCC(c1cccs1)N1CCOCC1)c1ccc(Cl)s1 (configuration not stated) | 0 | 0 | > 11.8 | 100 | > 11.8
14 | > 10.9 | 3.44 (≈ 9.49 µM) | > 10.9 | CN(C)C(CNS(=O)(=O)c1ccc(Cl)s1)c1ccc(F)cc1 (configuration not stated) | 0 | 0 | > 10.9 | 100 | > 10.9
15 | > 11.3 | 2.99 (≈ 7.95 µM) | > 11.3 | CN(C)C(CNS(=O)(=O)c1ccc2c(c1)CCCC2)c1ccc(F)cc1 (configuration not stated) | 0 | 0 | > 11.3 | 100 | 4.67 (≈ 12.4 µM)
16 | > 12.5 | > 12.5 | > 12.5 | COc1ccc(C(CNS(=O)(=O)c2ccc(Cl)s2)N2CCOCC2)cc1 (configuration not stated) | 0 | 0 | > 12.5 | 100 | > 12.5

Row | IC50 [1] [µg/mL] | IC50 [2] [µg/mL] | IC50 [8] [µg/mL] | Compound | % Inhibition [3] [%] | % Inhibition [4] [%] | IC50 [5] [µg/mL] | % Inhibition [6] [%] | IC50 [7] [µg/mL]
17 | > 12 | 4.02 (≈ 10.1 µM) | > 12 | COc1ccc(S(=O)(=O)NCC(c2cccc3ccccc23)N(C)C)cc1C (configuration not stated) | 0 | 0 | > 12 | 100 | > 12
18 | 8.79 (≈ 20.7 µM) | 4.12 (≈ 9.71 µM) | > 12.7 | Cc1ccc(S(=O)(=O)NCC(c2cccc3ccccc23)N2CCOCC2)cc1C (configuration not stated) | 0 | 25 | > 12.7 | 100 | 4.18 (≈ 9.85 µM)
19 | > 12.2 | > 12.2 | > 12.2 | O=C(NCCOc1ccc(-c2ccc(F)cc2)nn1)c1cccc(C(F)(F)F)c1 | 0 | 25 | > 12.2 | 100 | > 12.2
20 | > 12.5 | > 12.5 | > 12.5 | Cc1ccc(Cn2c(CO)cnc2SCC(=O)Nc2cccc3ccccc23)cc1 | 0 | 25 | > 12.5 | 100 | > 12.5
21 | > 13.7 | > 13.7 | > 13.7 | CCOC(=O)c1ccccc1NC(=O)CSc1ncc(CO)n1Cc1ccc(OC)cc1 | 0 | 25 | > 13.7 | 100 | > 13.7
22 | > 16 | > 16 | > 16 | O=C(C1CCN(S(=O)(=O)c2cccs2)CC1)N(Cc1cccnc1)c1nc2c(F)cc(F)cc2s1 | 0 | 25 | > 10.9 | 0 | 0.535 (≈ 1 µM)
23 | 0.637 (≈ 1.64 µM) | 0.378 (≈ 0.971 µM) | 0.313 (≈ 0.804 µM) | Cc1ccc(-n2ncc3c(=O)[nH]c(-n4nc(C)cc4NC(=O)C4CC4)nc32)cc1 | 0 | 0 | 0.591 (≈ 1.52 µM) | 100 | 0.214 (≈ 0.55 µM)
24 | > 12 | 4.02 (≈ 10.1 µM) | > 12 | CS(=O)(=O)c1ccccc1C(=O)Nc1nc(-c2cc3ccccc3o2)cs1 | 0 | 0 | 5.25 (≈ 13.2 µM) | 100 | 4.3 (≈ 10.8 µM)
25 | > 11.1 | > 11.1 | > 11.1 | CSc1cccc2sc(N3CCN(C(=O)c4ccccc4)CC3)nc12 | 0 | 0 | > 11.1 | 100 | 4.19 (≈ 11.3 µM)
26 | > 14.9 | > 14.9 | > 14.9 | CSc1ccc2nc(N(Cc3cccnc3)C(=O)c3ccc(C(=O)c4ccccc4)cc3)sc2c1 | 0 | 0 | > 14.9 | 0 | 0.874 (≈ 1.76 µM)
27 | 0.145 (≈ 0.324 µM) | > 13.4 | > 13.4 | CSc1ccc2nc(N(Cc3cccnc3)C(=O)c3ccc(C(C)(C)C)cc3)sc2c1 | 0 | 0 | 7.16 (≈ 16 µM) | 25 | 0.556 (≈ 1.24 µM)
28 | 4.49 (≈ 8.71 µM) | > 15.5 | > 15.5 | CS(=O)(=O)c1ccc2nc(N(Cc3cccnc3)C(=O)c3cccc(Oc4ccccc4)c3)sc2c1 | 0 | 0 | > 15.5 | 0 | 0.275 (≈ 0.533 µM)
29 | > 14.2 | > 14.2 | 4.6 (≈ 9.71 µM) | CS(=O)(=O)c1ccc2nc(N(Cc3cccnc3)C(=O)c3ccc4ccccc4c3)sc2c1 | 0 | 0 | > 14.2 | 0 | 0.225 (≈ 0.475 µM)
30 | 8.28 (≈ 17.6 µM) | > 14.1 | > 14.1 | CSc1cccc(C(=O)N(Cc2cccnc2)c2nc3ccc(S(C)(=O)=O)cc3s2)c1 | 0 | 0 | > 14.1 | 0 | 0.383 (≈ 0.816 µM)
31 | > 12.7 | 4.07 (≈ 9.6 µM) | > 12.7 | O=C(Nc1nc2c(s1)CCCC2)C1CCN(S(=O)(=O)c2ccc(F)cc2)CC1 | 0 | 0 | > 12.7 | 100 | 2.79 (≈ 6.58 µM)
